Assay results gathered from unrelated publications.
Each line is one published result; the experiments were not run side by side.
Target: Tyrosine-protein kinase FRK (FRK, Homo sapiens, UniProt P42685)

O=C(NCC1CCOCC1)c1n[nH]cc1NC(=O)c1c(F)cccc1F
remaining binding (binding; competition with immobilised ligand; 1 µM): 100%

Nc1ncc2c(n1)-c1c([nH]c3ccc(C#CC4CC4)cc13)CCCC2
remaining binding (binding; competition with immobilised ligand; 1 µM): 95%

C[C@@H](c1cccc(C#N)c1)n1cc(Cl)cc(C(N)=O)c1=N
remaining binding (cell-free assay; competition with immobilised ligand; 1 µM): 100%

C[C@@H]1CCN(c2nccc(-c3cnn4ncccc34)n2)C1
remaining binding (binding; 1 µM): 100%

COc1cnc(Nc2cccc(S(N)(=O)=O)c2)nc1N1CCN(c2ccccc2)CC1
remaining binding (binding; competition with immobilised ligand; 1 µM): 100%

Cc1cnc(Nc2ccc(C(=O)N3CCC(N4CCCC4)CC3)cc2)nc1-c1cc2ccccc2s1
remaining binding (binding; competition with immobilised ligand; 1 µM): 76%

c1cnn2ncc(-c3ccnc(N4CCC45COC5)n3)c2c1
remaining binding (binding; 1 µM): 82%

O=C(c1ccc(Nc2ncc(Cl)c(-c3ccc(Cl)s3)n2)cc1)N1CCC(N2CCCC2)CC1
remaining binding (binding; competition with immobilised ligand; 1 µM): 97%

CNC(=O)Nc1ccc2c(c1)[C@@]1(CC2)OC(=O)N(CC(=O)N(Cc2ccc(F)cc2)[C@@H](C)C(F)(F)F)C1=O
remaining binding (cell-free assay; competition with immobilised ligand; 1 µM): 95%

COc1ncc2cc3ccccc3nc2c1C#N
remaining binding (cell-free assay; competition with immobilised ligand; 5 µM): 99%

CCN1CCN(Cc2ccc(C(=O)Nc3ccc(C)c(Oc4ccc5c(c4)CC(=O)N5)c3)cc2C(F)(F)F)CC1
remaining binding (binding; competition with immobilised ligand; 1 µM): 13%

CCCOc1ccc([C@H]2[C@H](C(=O)O)[C@@H](c3ccc4c(c3)OCO4)CN2CC(=O)Nc2c(CC)cccc2CC)cc1
remaining binding (cell-free assay; competition with immobilised ligand; 1 µM): 100%

CN(CCCC(F)(F)F)c1nccc(-c2cnn3ncccc23)n1
remaining binding (binding; 1 µM): 93%

O=C(c1ccc(Nc2nccc(-c3cc4ccccc4s3)n2)cc1)N1CCC(N2CCCC2)CC1
remaining binding (binding; competition with immobilised ligand; 1 µM): 83%

N#Cc1ccc(Nc2ccc3[nH]c(=O)[nH]c3c2)c(Cl)c1
remaining binding (cell-free assay; competition with immobilised ligand; 1 µM): 73%

COc1ccnn2ncc(-c3ccnc(N(C)C)n3)c12
remaining binding (binding; 1 µM): 92%

CO[C@@H](C)c1c(Nc2ccc([C@H](N(C)C(=O)C3CCS(=O)(=O)CC3)C(F)(F)F)cc2)cnc2cc(Cl)nn12
remaining binding (cell-free assay; competition with immobilised ligand; 1 µM): 80%

FC(F)(F)Oc1cccc(-c2cnc3ccc(-c4ccncc4)nn23)c1
remaining binding (cell-free assay; competition with immobilised ligand; 5 µM): 59%

CC1CCCN1c1nccc(-c2cnn3ncccc23)n1 (stereo not shown)
remaining binding (binding; competition with immobilised ligand; 1 µM): 88%

COc1ccc2c(c1)O[C@@H](c1ccc(OC)c(OC)c1)C[C@H]2NC(=O)C1(c2ccc3c(c2)OC(F)(F)O3)CC1
remaining binding (cell-free assay; competition with immobilised ligand; 1 µM): 100%

N[C@H]1CCN(c2nccc(-c3cnn4ncccc34)n2)C1
remaining binding (binding; competition with immobilised ligand; 1 µM): 100%

CS(=O)(=O)N1CCCC(NC(=O)[C@H](CCC2CCCCC2)NC(=O)c2ccc(CNc3ncnc4c3nnn4-c3ccccc3)cc2)C1 (stereo partly shown)
remaining binding (cell-free assay; competition with immobilised ligand; 0.1 µM): 60%
